Measured values published in ChEMBL document CHEMBL4715736, “Identification of anticancer agents based on the thieno[2,3-b]pyridine and 1H-pyrazole molecular scaffolds” (2016).

Tests used:
Type in all cases: functional
Details in all cases: read-out: Activity
IGROV-1 = test: Growth inhibition of human IGROV-1 cells assessed as cell growth at 10 uM incubated for 48 hrs by sulforhodamine B assay relative to control
How it was run: (§1)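 Submitted to the NCI Developmental Therapeutics Program for the NCI60 human tumour cell line panel. First screen at a single 10 µM concentration. Read-out is growth relative to untreated control cells set at 100%.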

RPMI-8226 = test: Growth inhibition of human RPMI-8226 cells assessed as cell growth at 10 uM incubated for 48 hrs by sulforhodamine B assay relative to control
How it was run: (§2)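 Run by the NCI Developmental Therapeutics Program as part of its 60-line human tumour panel. Each compound tested at a single 10 µM dose. Growth expressed as % relative to untreated control cells (100%).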

NCI-H23 = test: Growth inhibition of human NCI-H23 cells assessed as cell growth at 10 uM incubated for 48 hrs by sulforhodamine B assay relative to control; how it was run: as §1
DU-145 = test: Growth inhibition of human DU-145 cells assessed as cell growth at 10 uM incubated for 48 hrs by sulforhodamine B assay relative to control
How it was run: (§3)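 NCI Developmental Therapeutics Program NCI60 panel. Compounds that were active in the 10 µM one-dose screen went on to dose–response testing. Growth at each concentration is expressed relative to untreated control (100%). GI50 (concentration giving 50% of maximal inhibition of proliferation) and TGI (concentration giving total growth inhibition) were derived from the curves.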

SF-539 = test: Growth inhibition of human SF-539 cells assessed as cell growth at 10 uM incubated for 48 hrs by sulforhodamine B assay relative to control; how it was run: as §2
UO-31 = test: Growth inhibition of human UO-31 cells assessed as cell growth at 10 uM incubated for 48 hrs by sulforhodamine B assay relative to control; how it was run: as §2
CCRF-CEM = test: Growth inhibition of human CCRF-CEM cells assessed as cell growth at 10 uM incubated for 48 hrs by sulforhodamine B assay relative to control; how it was run: as §3
A498 = test: Growth inhibition of human A498 cells assessed as cell growth at 10 uM incubated for 48 hrs by sulforhodamine B assay relative to control; how it was run: as §3
MDA-MB-231 = test: Growth inhibition of human MDA-MB-231 cells assessed as cell growth at 10 uM incubated for 48 hrs by sulforhodamine B assay relative to control; how it was run: as §1
OVCAR-5 = test: Growth inhibition of human OVCAR-5 cells assessed as cell growth at 10 uM incubated for 48 hrs by sulforhodamine B assay relative to control; how it was run: as §2
SNB-19 = test: Growth inhibition of human SNB-19 cells assessed as cell growth at 10 uM incubated for 48 hrs by sulforhodamine B assay relative to control; how it was run: as §2
OVCAR-3 = test: Growth inhibition of human OVCAR-3 cells assessed as cell growth at 10 uM incubated for 48 hrs by sulforhodamine B assay relative to control; how it was run: as §2
RXF 393 = test: Growth inhibition of human RXF 393 cells assessed as cell growth at 10 uM incubated for 48 hrs by sulforhodamine B assay relative to control; how it was run: as §2
MDA-MB-435 = test: Growth inhibition of human MDA-MB-435 cells assessed as cell growth at 10 uM incubated for 48 hrs by sulforhodamine B assay relative to control; how it was run: as §1
A549 = test: Growth inhibition of human A549/ATCC cells assessed as cell growth at 10 uM incubated for 48 hrs by sulforhodamine B assay relative to control; how it was run: as §3
OVCAR-8 = test: Growth inhibition of human OVCAR-8 cells assessed as cell growth at 10 uM incubated for 48 hrs by sulforhodamine B assay relative to control; how it was run: as §2
MOLT-4 = test: Growth inhibition of human MOLT-4 cells assessed as cell growth at 10 uM incubated for 48 hrs by sulforhodamine B assay relative to control; how it was run: as §1
T47D = test: Growth inhibition of human T47D cells assessed as cell growth at 10 uM incubated for 48 hrs by sulforhodamine B assay relative to control; how it was run: as §2
HCC 2998 = test: Growth inhibition of human HCC 2998 cells assessed as cell growth at 10 uM incubated for 48 hrs by sulforhodamine B assay relative to control; how it was run: as §3
UACC-257 = test: Growth inhibition of human UACC-257 cells assessed as cell growth at 10 uM incubated for 48 hrs by sulforhodamine B assay relative to control; how it was run: as §2
UACC-62 = test: Growth inhibition of human UACC-62 cells assessed as cell growth at 10 uM incubated for 48 hrs by sulforhodamine B assay relative to control; how it was run: as §2
M14 = test: Growth inhibition of human M14 cells assessed as cell growth at 10 uM incubated for 48 hrs by sulforhodamine B assay relative to control; how it was run: as §1
HOP-92 = test: Growth inhibition of human HOP-92 cells assessed as cell growth at 10 uM incubated for 48 hrs by sulforhodamine B assay relative to control; how it was run: as §1
SK-MEL-5 = test: Growth inhibition of human SK-MEL-5 cells assessed as cell growth at 10 uM incubated for 48 hrs by sulforhodamine B assay relative to control; how it was run: as §2
SN12C = test: Growth inhibition of human SN12C cells assessed as cell growth at 10 uM incubated for 48 hrs by sulforhodamine B assay relative to control; how it was run: as §2
KM12 = test: Growth inhibition of human KM12 cells assessed as cell growth at 10 uM incubated for 48 hrs by sulforhodamine B assay relative to control; how it was run: as §1
MDA-MB-468 = test: Growth inhibition of human MDA-MB-468 cells assessed as cell growth at 10 uM incubated for 48 hrs by sulforhodamine B assay relative to control; how it was run: as §1
SF-295 = test: Growth inhibition of human SF-295 cells assessed as cell growth at 10 uM incubated for 48 hrs by sulforhodamine B assay relative to control; how it was run: as §2
HOP-62 = test: Growth inhibition of human HOP-62 cells assessed as cell growth at 10 uM incubated for 48 hrs by sulforhodamine B assay relative to control; how it was run: as §1
Malme-3M = test: Growth inhibition of human Malme-3M cells assessed as cell growth at 10 uM incubated for 48 hrs by sulforhodamine B assay relative to control; how it was run: as §1
786-0 = test: Growth inhibition of human 786-0 cells assessed as cell growth at 10 uM incubated for 48 hrs by sulforhodamine B assay relative to control; how it was run: as §3
U-251 = test: Growth inhibition of human U-251 cells assessed as cell growth at 10 uM incubated for 48 hrs by sulforhodamine B assay relative to control; how it was run: as §2
HL-60(TB) = test: Growth inhibition of human HL-60(TB) cells assessed as cell growth at 10 uM incubated for 48 hrs by sulforhodamine B assay relative to control
How it was run: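 Screened by the NCI Developmental Therapeutics Program on its panel of 60 human tumour cell lines. Compounds were first tested at a single 10 µM dose, and compounds active there went to dose-response curves. Growth is expressed relative to untreated control (100%). GI50 (50% of maximal proliferation inhibition) and TGI (total growth inhibition) were derived from the dose-response data.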

LOX IMVI = test: Growth inhibition of human LOX IMVI cells assessed as cell growth at 10 uM incubated for 48 hrs by sulforhodamine B assay relative to control; how it was run: as §1

Row | SMILES | growth at 10 µM (IGROV-1) | growth at 10 µM (RPMI-8226) | growth at 10 µM (NCI-H23) | growth at 10 µM (DU-145) | growth at 10 µM (SF-539) | growth at 10 µM (UO-31) | growth at 10 µM (CCRF-CEM) | growth at 10 µM (A498) | growth at 10 µM (MDA-MB-231) | growth at 10 µM (OVCAR-5) | growth at 10 µM (SNB-19) | growth at 10 µM (OVCAR-3) | growth at 10 µM (RXF 393) | growth at 10 µM (MDA-MB-435) | growth at 10 µM (A549) | growth at 10 µM (OVCAR-8) | growth at 10 µM (MOLT-4) | growth at 10 µM (T47D) | growth at 10 µM (HCC 2998) | growth at 10 µM (UACC-257) | further results
1 | CC1(C)CCc2cc(-c3ccn(S(=O)(=O)c4ccc(C(F)(F)F)cc4)n3)ccc2O1 | 89.3% | 76.6% | 83.1% | 103% | 94.6% | 80.2% | 82.8% | 74.2% | 112% | 95.7% | 113% | 104% | 84.2% | 96.6% | 79.8% | 90.9% | 78.7% | 63.9% | 94.4% | 86.8% | growth at 10 µM (UACC-62): 83.5%; growth at 10 µM (M14): 92.5%; growth at 10 µM (HOP-92): 71.8%; growth at 10 µM (SK-MEL-5): 90.7%; growth at 10 µM (SN12C): 97.3%; growth at 10 µM (KM12): 98%; growth at 10 µM (MDA-MB-468): 64.2%; growth at 10 µM (SF-295): 87.3%; growth at 10 µM (HOP-62): 119%; growth at 10 µM (Malme-3M): 97.3%; growth at 10 µM (786-0): 82.5%; growth at 10 µM (U-251): 89.1%; growth at 10 µM (HL-60(TB)): 117%; growth at 10 µM (LOX IMVI): 98.6%
2 | Cc1cc(C)cc(S(=O)(=O)n2ccc(-c3ccc4c(c3)CCC(C)(C)O4)n2)c1 | 105% | 73.2% | 73.6% | 89.8% | 99.8% | 75% | 96.3% | 63% | 93.5% | 116% | 94.6% | 87.8% | 77.3% | 93.8% | 80.8% | 91% | 91.4% | 58.2% | 88.2% | 89.6% | growth at 10 µM (UACC-62): 73.9%; growth at 10 µM (M14): 82.7%; growth at 10 µM (HOP-92): 78.1%; growth at 10 µM (SK-MEL-5): 82.9%; growth at 10 µM (SN12C): 88%; growth at 10 µM (KM12): 82.7%; growth at 10 µM (MDA-MB-468): 54.6%; growth at 10 µM (SF-295): 85%; growth at 10 µM (HOP-62): 116%; growth at 10 µM (Malme-3M): 82.9%; growth at 10 µM (786-0): 82.8%; growth at 10 µM (U-251): 85.6%; growth at 10 µM (HL-60(TB)): 99.8%; growth at 10 µM (LOX IMVI): 95%
